Laboratory results taken from ChEMBL document CHEMBL3244100, “Effect of sparsomycin analogues on the puromycin-peptidyl transferase reaction on ribosomes” (J Med Chem, 1978).
The source made the active and inactive calls. No cut-off for these calls is given here.

Key:
[1] = target: T1, Bacterial 70S ribosome (Bacteria) (UniProt P0A7V0+P60723+P0AG67+P0A7R5+P0A7R9+P0A7S3+P0A7S9+P0AG59+P0ADZ4+P0A7T3+P0AG63+P0A7T7+P0A7U3+P0A7U7+P68679+P0A7V3+P0A7V8+P0A7W1+P02358+P02359+P0A7W7+P0A7X3+P0A7J3+P0A7J7+P0AA10+P0ADY3+P02413+P0ADY7+P0AG44+P0C018+P0A7K6+P0A7L0+P0A7L3+P0AG48+P61175+P0ADZ0+P60624+P68919+P0A7L8+P0A7M2+P0A7M6+P60422+P0AG51+P0A7N1+P0A7M9+P0A7N4+P0A7N9+P0A7P5+P0A7Q1+Q2EEQ2+P0A7Q6+P60438+P62399+P0AG55+P0A7K2); assay: Competitive inhibition of peptidyl transferase activity of Escherichia coli ribosome using Ac[14C]-L-Phe-tRNA/puromycin as donor/acceptor substrate assessed as acetyl[14C]phenylalanylpuromycin formation at 2 x 10^-4 M by double reciprocal plot analysis
Outline: (§1)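 E. coli washed ribosomes (2.78 A260 units) charged with 20.8 pmol Ac[14C]Phe-tRNA in 100 mM Tris-Cl pH 7.5, 100 mM NH4Cl, 15 mM Mg(OAc)2, 0.65 mM DTT, 1.2 mM GTP, FWR, poly(U), 8 min at 28 °C. Mixture then added to puromycin with or without inhibitor, 28 °C. Product measured radiometrically. Ki from double reciprocal plots; highest concentration tested 2 × 10^-4 M.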

[2] = target: Bacterial 70S ribosome; assay: Competitive inhibition of peptidyl transferase activity of Escherichia coli ribosome using Ac[14C]-L-Phe-tRNA/puromycin as donor/acceptor substrate assessed as acetyl[14C]phenylalanylpuromycin formation by double reciprocal plot analysis; outline: as §1
[3] = target: Bacterial 70S ribosome; assay: Competitive inhibition of peptidyl transferase activity of Escherichia coli ribosome using Ac[14C]-L-Phe-tRNA/puromycin as donor/acceptor substrate assessed as acetyl[14C]phenylalanylpuromycin formation by Dixon plot analysis
[4] = target: T1, Bacterial 70S ribosome (Bacteria); assay: Competitive inhibition of peptidyl transferase activity of Escherichia coli ribosome using Ac[14C]-L-Phe-tRNA/puromycin as donor/acceptor substrate assessed as acetyl[14C]phenylalanylpuromycin formation at 10^-6 M preincubated for 15 mins prior to puromycin addition
Outline: (§2)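 Ribosomes charged with Ac[14C]-L-Phe-tRNA as in the binding step (poly(U), GTP, FWR, Mg2+, 8 min, 28 °C). The charged mixture was preincubated with 10^-6 M inhibitor for 15 min at 28 °C before adding 10^-4 M puromycin. Ac[14C]Phe-puromycin formation was followed over time at 28 °C.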

[5] = target: T1, Bacterial 70S ribosome (Bacteria); assay: Competitive inhibition of peptidyl transferase activity of Escherichia coli ribosome using Ac[14C]-L-Phe-tRNA/puromycin as donor/acceptor substrate assessed as acetyl[14C]phenylalanylpuromycin formation incubated with donor substrate/enzyme prior to puromycin addition; outline: as §2

| Compound | Ki [2] | further results |
| --- | --- | --- |
| Cc1[nH]c(=O)[nH]c(=O)c1/C=C/C(=O)NC(C)CO (racemic) | – | inhibition [1]: inactive |
| CCCCCC(CO)NC(=O)/C=C/c1c(C)[nH]c(=O)[nH]c1=O (racemic) | 2.3 µM | – |
| CCCSC[C@H](CO)NC(=O)/C=C/c1c(C)[nH]c(=O)[nH]c1=O | 1.1 µM | – |
| Cc1[nH]c(=O)[nH]c(=O)c1/C=C/C(=O)NC(CO)CSCc1ccccc1 (racemic) | 1.21 µM | – |
| CCCSC[C@@H](CO)NC(=O)/C=C/c1c(C)[nH]c(=O)[nH]c1=O | – | inhibition [1]: inactive |
| CCCSCC(CO)NC(=O)/C=C/c1c(C)[nH]c(=O)[nH]c1=O (racemic) | 2 µM | Ki [3]: 2 µM |
| CSC[S@@+]([O-])CC(CO)NC(=O)/C=C/c1c(C)[nH]c(=O)[nH]c1=O (stereo partly specified) [SPARSOMYCIN] | 0.5 µM | inhibition [4]: Active |
| CSCSCC(CO)NC(=O)/C=C/c1c(C)nc(O)nc1O (racemic) | 1.09 µM | inhibition [5]: Active |
